Assay results published in ChEMBL document CHEMBL4765260, “Inclusion of a 5-fluorouracil moiety in nitrogenous bases derivatives as human carbonic anhydrase IX and XII inhibitors produced a targeted action against MDA-MB-231 and T47D breast cancer cells” (Eur J Med Chem, 2020).
Active and inactive are the calls of the source. The calls are words filed in the database; no cut-off is given here.

How the values were obtained:
Carbonic anhydrase 9 [1] = target: T1, Carbonic anhydrase 9 (Homo sapiens, UniProt Q16790); experiment: Inhibition of recombinant human CA9 pre-incubated for 15 mins measured by phenol red dye based stopped flow CO2 hydration assay
Carbonic anhydrase 1 = Carbonic anhydrase 1 (Homo sapiens, UniProt P00915); experiment: Inhibition of recombinant human CA1 pre-incubated for 6 hrs measured by phenol red dye based stopped flow CO2 hydration assay
Sequence of Carbonic anhydrase 1 (P00915 whole entry): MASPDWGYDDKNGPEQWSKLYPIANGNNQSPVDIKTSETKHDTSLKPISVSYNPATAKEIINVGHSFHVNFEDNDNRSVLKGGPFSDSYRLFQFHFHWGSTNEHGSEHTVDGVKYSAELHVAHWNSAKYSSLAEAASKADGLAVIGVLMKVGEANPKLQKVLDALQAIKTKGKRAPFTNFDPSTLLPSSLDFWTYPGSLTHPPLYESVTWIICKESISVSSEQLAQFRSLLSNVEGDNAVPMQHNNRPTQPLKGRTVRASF
Summary of the method: (§1)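 Stopped-flow CO2 hydration at 0.2 mM phenol red (557 nm) in 20 mM Hepes pH 7.5 with 20 mM Na2SO4, initial rates followed for 10–100 s. CO2 1.7–17 mM; ≥6 traces of the first 5–10% of reaction per inhibitor; uncatalysed rate subtracted. Inhibitor diluted in assay buffer down to 0.01 nM, preincubated with enzyme 6 h at room temperature. Values are means of 3 assays.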

Carbonic anhydrase 9 [2] = target: T1, Carbonic anhydrase 9; experiment: Inhibition of recombinant human CA9 pre-incubated for 6 hrs measured by phenol red dye based stopped flow CO2 hydration assay; summary of the method: as §1
Carbonic anhydrase 2 = Carbonic anhydrase 2 (Homo sapiens, UniProt P00918); experiment: Inhibition of recombinant human CA2 pre-incubated for 6 hrs measured by phenol red dye based stopped flow CO2 hydration assay; summary of the method: as §1
Carbonic anhydrase 12 = Carbonic anhydrase 12 (Homo sapiens, UniProt O43570); experiment: Inhibition of recombinant human CA12 pre-incubated for 6 hrs measured by phenol red dye based stopped flow CO2 hydration assay; summary of the method: as §1
Sequence of Carbonic anhydrase 12 (O43570 whole entry): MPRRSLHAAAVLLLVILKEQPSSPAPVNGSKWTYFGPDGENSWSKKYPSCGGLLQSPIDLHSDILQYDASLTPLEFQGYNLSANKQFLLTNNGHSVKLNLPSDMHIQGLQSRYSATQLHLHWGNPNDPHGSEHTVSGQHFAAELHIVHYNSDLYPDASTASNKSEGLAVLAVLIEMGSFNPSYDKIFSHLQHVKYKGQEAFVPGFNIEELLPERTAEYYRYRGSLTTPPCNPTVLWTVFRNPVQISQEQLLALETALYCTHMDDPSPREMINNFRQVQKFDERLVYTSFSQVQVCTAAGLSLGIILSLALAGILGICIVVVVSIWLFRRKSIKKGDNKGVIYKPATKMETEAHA

HeLa = experiment: Antiproliferative activity against human HeLa cells assessed as cell viability measured after 72 hrs by SRB assay; format: functional, cell-based
Summary of the method: (§2)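 SRB colorimetric assay on ATCC-sourced cell lines kept in RPMI or DMEM with 10% heat-inactivated FBS, penicillin 100 units/mL and streptomycin at 37 °C in humidified 5% CO2. Preliminary screen: each compound tested in triplicate at two fixed concentrations (10 and 100). Read-out is percent cell viability.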

COLO 205 = experiment: Antiproliferative activity against human COLO 205 cells assessed as cell viability measured after 72 hrs by SRB assay; format: functional, cell-based; summary of the method: as §2
A549 = experiment: Antiproliferative activity against human A549 cells assessed as cell viability measured after 72 hrs by SRB assay; format: functional, cell-based; summary of the method: as §2
HL-60 = experiment: Antiproliferative activity against human HL-60 cells assessed as cell viability measured after 72 hrs by SRB assay; format: functional, cell-based; summary of the method: as §2
SK-OV-3 = experiment: Antiproliferative activity against human SK-OV-3 cells assessed as cell viability measured after 72 hrs by SRB assay; format: functional, cell-based; summary of the method: as §2
MDA-MB-231 [3] = experiment: Antiproliferative activity against human MDA-MB-231 cells assessed as cell viability measured after 72 hrs by SRB assay; format: functional, cell-based; summary of the method: as §2
MCF7 = experiment: Antiproliferative activity against human MCF7 cells assessed as cell viability measured after 72 hrs by SRB assay; format: functional, cell-based; summary of the method: as §2
T47D [4] = experiment: Antiproliferative activity against human T47D cells assessed as cell viability measured after 72 hrs by SRB assay; format: functional, cell-based; summary of the method: as §2
MDA-MB-231 [5] = experiment: cells; conditions: Homo sapiens, MDA-MB-231, 72 h
T47D [6] = experiment: cells; conditions: Homo sapiens, 72 h
T47D [7] = experiment: Induction of cell cycle arrest in human T47D cells assessed as accumulation of cells in G2/M phase at […] uM measured after 24 hrs by DNA flow cytometry assay (reference value: 16.59%); format: functional
T47D [8] = experiment: Induction of cell cycle arrest in human T47D cells assessed as accumulation of cells in sub-G1 phase at […] uM measured after 24 hrs by DNA flow cytometry assay (reference value: 2.41%); format: functional
T47D [9] = experiment: Induction of apoptosis in human T47D cells assessed as viable cells at […] uM measured after 24 hrs by Annexin V-FITC stain based flow cytometry method relative to control; format: functional, cell-based; conditions: dose 7.56 µM
T47D [10] = experiment: Induction of apoptosis in human T47D cells assessed as early apoptotic cells at […] uM measured after 24 hrs by Annexin V-FITC stain based flow cytometry method (reference value: 0.39%); format: functional
T47D [11] = experiment: Induction of apoptosis in human T47D cells assessed as late apoptotic cells at […] uM measured after 24 hrs by Annexin V-FITC stain based flow cytometry method (reference value: 0.17%); format: functional
T47D [12] = experiment: Induction of apoptosis in human T47D cells assessed as necrotic cells at […] uM measured after 24 hrs by Annexin V-FITC stain based flow cytometry method (reference value: 1.91%); format: functional
T47D [13] = experiment: Induction of apoptosis in human T47D cells assessed as viable cells at […] uM measured after 24 hrs by Annexin V-FITC stain based flow cytometry method; format: functional, cell-based; conditions: dose 2.45 µM

SMILES: NS(=O)(=O)c1ccc(-n2cc(Cn3cc(F)c(=O)[nH]c3=O)nn2)c(Br)c1
- Ki (Carbonic anhydrase 9 [1]): 3.8 nM

SMILES: NS(=O)(=O)c1ccc(NC(=O)Cn2cc(F)c(=O)[nH]c2=O)cc1
- Ki (Carbonic anhydrase 9 [1]): 4.8 nM

SMILES: Cc1cc(=O)oc2cc(-n3cc(Cn4cc(F)c(=O)[nH]c4=O)nn3)ccc12
- Ki (Carbonic anhydrase 1): > 10000 nM
- Ki (Carbonic anhydrase 9 [2]): 173 nM
- Ki (Carbonic anhydrase 2): > 10000 nM
- Ki (Carbonic anhydrase 12): 408 nM

SMILES: CN(C)c1ccc(CN(CCc2ccc(S(N)(=O)=O)cc2)C(=O)Cn2cc(F)c(=O)[nH]c2=O)cc1
- Ki (Carbonic anhydrase 9 [1]): 26.8 nM

SMILES: NS(=O)(=O)c1ccc(CCN(Cc2ccc(Cl)cc2)C(=O)Cn2cc(F)c(=O)[nH]c2=O)cc1
- Ki (Carbonic anhydrase 9 [1]): 4.2 nM
- growth inhibition (GI) (HeLa): inactive
- growth inhibition (GI) (COLO 205): inactive
- growth inhibition (GI) (A549): inactive
- growth inhibition (GI) (HL-60): inactive
- growth inhibition (GI) (SK-OV-3): inactive
- growth inhibition (GI) (MDA-MB-231 [3]): Active
- growth inhibition (GI) (MCF7): inactive
- growth inhibition (GI) (T47D [4]): Active
- IC50 (MDA-MB-231 [5]): 40900 nM
- IC50 (T47D [6]): 18900 nM

SMILES: NS(=O)(=O)c1cccc(NC(=O)Cn2cc(F)c(=O)[nH]c2=O)c1
- Ki (Carbonic anhydrase 9 [1]): 44.7 nM

SMILES: N#Cc1ccc(CN(CCc2ccc(S(N)(=O)=O)cc2)C(=O)Cn2cc(F)c(=O)[nH]c2=O)cc1
- Ki (Carbonic anhydrase 9 [1]): 4.9 nM

SMILES: Cc1cc(=O)oc2cc(NC(=O)Cn3cc(F)c(=O)[nH]c3=O)ccc12
- Ki (Carbonic anhydrase 1): > 10000 nM
- Ki (Carbonic anhydrase 9 [2]): 16.5 nM
- Ki (Carbonic anhydrase 2): > 10000 nM
- Ki (Carbonic anhydrase 12): 23.2 nM
- growth inhibition (GI) (HeLa): inactive
- growth inhibition (GI) (COLO 205): inactive
- growth inhibition (GI) (A549): inactive
- growth inhibition (GI) (HL-60): inactive
- growth inhibition (GI) (SK-OV-3): inactive
- growth inhibition (GI) (MDA-MB-231 [3]): Active
- growth inhibition (GI) (MCF7): inactive
- growth inhibition (GI) (T47D [4]): Active
- IC50 (MDA-MB-231 [5]): 32000 nM
- IC50 (T47D [6]): 13200 nM

SMILES: NS(=O)(=O)c1ccc(-n2cc(Cn3cc(F)c(=O)[nH]c3=O)nn2)cc1
- Ki (Carbonic anhydrase 9 [1]): 0.47 nM
- growth inhibition (GI) (HeLa): inactive
- growth inhibition (GI) (COLO 205): inactive
- growth inhibition (GI) (A549): inactive
- growth inhibition (GI) (HL-60): inactive
- growth inhibition (GI) (SK-OV-3): inactive
- growth inhibition (GI) (MDA-MB-231 [3]): Active
- growth inhibition (GI) (MCF7): inactive
- growth inhibition (GI) (T47D [4]): Active
- IC50 (MDA-MB-231 [5]): 22800 nM
- IC50 (T47D [6]): 33500 nM

SMILES: NS(=O)(=O)c1ccc(O)c(NC(=O)Cn2cc(F)c(=O)[nH]c2=O)c1
- Ki (Carbonic anhydrase 9 [1]): 453 nM
- Activity (T47D [7]; 7.56 µM): 26.83%
- Activity (T47D [8]; 7.56 µM): 12.72%
- Activity (T47D [9]): Active
- Activity (T47D [10]; 7.56 µM): 3.59%
- Activity (T47D [11]; 7.56 µM): 9.62%
- Activity (T47D [12]; 7.56 µM): 1.36%
- growth inhibition (GI) (HeLa): inactive
- growth inhibition (GI) (COLO 205): inactive
- growth inhibition (GI) (A549): inactive
- growth inhibition (GI) (HL-60): inactive
- growth inhibition (GI) (SK-OV-3): inactive
- growth inhibition (GI) (MDA-MB-231 [3]): Active
- growth inhibition (GI) (MCF7): inactive
- growth inhibition (GI) (T47D [4]): Active
- IC50 (MDA-MB-231 [5]): 25500 nM
- IC50 (T47D [6]): 7560 nM

SMILES: O=C(Cn1cc(F)c(=O)[nH]c1=O)Oc1ccc2ccc(=O)oc2c1
- Ki (Carbonic anhydrase 1): > 10000 nM
- Ki (Carbonic anhydrase 9 [2]): 36.8 nM
- Ki (Carbonic anhydrase 2): > 10000 nM
- Ki (Carbonic anhydrase 12): 14.4 nM

SMILES: NS(=O)(=O)c1cccc(-n2cc(Cn3cc(F)c(=O)[nH]c3=O)nn2)c1
- Ki (Carbonic anhydrase 9 [1]): 105 nM

SMILES: NS(=O)(=O)c1ccc(CNC(=O)Cn2cc(F)c(=O)[nH]c2=O)cc1
- Ki (Carbonic anhydrase 9 [1]): 29.2 nM

SMILES: NS(=O)(=O)c1ccc(CCNC(=O)Cn2cc(F)c(=O)[nH]c2=O)cc1
- Ki (Carbonic anhydrase 9 [1]): 24.8 nM

SMILES: NS(=O)(=O)c1ccc(CCN(Cc2ccccc2)C(=O)Cn2cc(F)c(=O)[nH]c2=O)cc1
- Ki (Carbonic anhydrase 9 [1]): 3.5 nM

SMILES: NS(=O)(=O)c1ccc(-n2cc(Cn3cc(F)c(=O)[nH]c3=O)nn2)c(Cl)c1
- Ki (Carbonic anhydrase 9 [1]): 11.2 nM

SMILES: NS(=O)(=O)c1ccc(CCN(Cc2ccc(F)cc2)C(=O)Cn2cc(F)c(=O)[nH]c2=O)cc1
- Ki (Carbonic anhydrase 9 [1]): 11.8 nM

SMILES: COc1ccc(CN(CCc2ccc(S(N)(=O)=O)cc2)C(=O)Cn2cc(F)c(=O)[nH]c2=O)cc1
- Ki (Carbonic anhydrase 9 [1]): 1.9 nM
- Activity (T47D [7]; 2.45 µM): 35.47%
- Activity (T47D [8]; 2.45 µM): 18.04%
- Activity (T47D [10]; 2.45 µM): 7.31%
- Activity (T47D [11]; 2.45 µM): 12.19%
- Activity (T47D [12]; 2.45 µM): 2.51%
- Activity (T47D [13]): Active
- growth inhibition (GI) (HeLa): inactive
- growth inhibition (GI) (COLO 205): inactive
- growth inhibition (GI) (A549): inactive
- growth inhibition (GI) (HL-60): inactive
- growth inhibition (GI) (SK-OV-3): inactive
- growth inhibition (GI) (MDA-MB-231 [3]): Active
- growth inhibition (GI) (MCF7): inactive
- growth inhibition (GI) (T47D [4]): Active
- IC50 (MDA-MB-231 [5]): 6860 nM
- IC50 (T47D [6]): 2450 nM
